Columns and labels:
Format in all cases: functional
[1] = tested on: HOP-62; assay: Cytotoxicity against human HOP62 cells after 48 hrs by SRB assay; conditions: HOP-62, 48 h
How it was run: (§1)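 NCI 60-cell-line panel of human tumour lines from nine cancer types. Continuous 48 h exposure at five 10-fold dilutions from 10^-4 to 10^-8 M, with 5-FU as positive control. SRB protein stain read spectrophotometrically at time zero, untreated control and each concentration. GI50, TGI and LC50 were derived from the [(Ti−Tz)/(C−Tz)]×100 growth relations, and out-of-range values are given as > or < the tested limits.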

[2] = Cytotoxicity against human UO31 cells after 48 hrs by SRB assay; conditions: UO-31, 48 h
How it was run: (§2)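 NCI 60-cell-line panel, 48 h continuous exposure to five 10-fold dilutions from 10^-4 to 10^-8 M. SRB protein staining was read spectrophotometrically, with time-zero, untreated-control and treated absorbances. GI50, TGI and LC50 were derived from the percentage-growth formulas. Values outside the tested range are expressed as more or less than the maximum or minimum concentration.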

[3] = tested on: SK-MEL-5; assay: Growth inhibition of human SK-MEL-5 cells assessed as cell growth at 10^-8 M after 48 hrs by SRB assay; conditions: SK-MEL-5, 48 h, read-out: Activity
[4] = tested on: HT-29; assay: Growth inhibition of human HT-29 cells assessed as cell growth at 10^-6 M after 48 hrs by SRB assay; conditions: HT-29, 48 h, read-out: Activity
[5] = Growth inhibition of human UACC62 cells assessed as cell growth at 10^-8 M after 48 hrs by SRB assay; conditions: UACC-62, 48 h, read-out: Activity
[6] = tested on: NCI-H23; assay: Growth inhibition of human NCI-H23 cells assessed as cell growth at 10^-8 M after 48 hrs by SRB assay; conditions: NCI-H23, 48 h, read-out: Activity
[7] = Growth inhibition of human UACC62 cells assessed as cell growth at 10^-5 M after 48 hrs by SRB assay; conditions: UACC-62, 48 h, read-out: Activity
[8] = tested on: IGROV-1; assay: Growth inhibition of human IGROV1 cells assessed as cell growth at 10^-6 M after 48 hrs by SRB assay; conditions: IGROV-1, 48 h, read-out: Activity
[9] = tested on: SF-268; assay: Growth inhibition of human SF268 cells assessed as cell growth at 10^-6 M after 48 hrs by SRB assay; conditions: SF-268, 48 h, read-out: Activity
[10] = tested on: SR; assay: Growth inhibition of human SR cells assessed as cell growth at 10^-6 M after 48 hrs by SRB assay; conditions: read-out: Activity
[11] = tested on: CCRF-CEM; assay: Growth inhibition of human CCRF-CEM cells assessed as cell growth at 10^-4 M after 48 hrs by SRB assay; conditions: read-out: Activity
How it was run: (§3)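 Five-dose NCI panel protocol. Each dose (10^-4 to 10^-8 M, 10-fold steps) was given as 48 h continuous exposure, and protein was measured by SRB staining. Percentage growth at each level is [(Ti−Tz)/(C−Tz)]×100, where Tz is time-zero absorbance and C is untreated control.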

[12] = tested on: M14; assay: Growth inhibition of human M14 cells assessed as cell growth at 10^-5 M after 48 hrs by SRB assay; conditions: M14, 48 h, read-out: Activity
[13] = tested on: CAKI-1; assay: Growth inhibition of human CAKI-1 cells assessed as cell growth at 10^-8 M after 48 hrs by SRB assay; conditions: CAKI-1, 48 h, read-out: Activity; how it was run: as §3
[14] = tested on: SK-MEL-5; assay: Cytotoxicity against human SK-MEL-5 cells after 48 hrs by SRB assay; conditions: SK-MEL-5, 48 h; how it was run: as §1
[15] = tested on: SNB-19; assay: Growth inhibition of human SNB19 cells assessed as cell growth at 10^-8 M after 48 hrs by SRB assay; conditions: SNB-19, 48 h, read-out: Activity
[16] = Growth inhibition of human OVCAR8 cells assessed as cell growth at 10^-4 M after 48 hrs by SRB assay; conditions: OVCAR-8, 48 h, read-out: Activity
[17] = tested on: Malme-3M; assay: Growth inhibition of human MALME-3M cells assessed as cell growth at 10^-5 M after 48 hrs by SRB assay; conditions: read-out: Activity
[18] = Growth inhibition of human OVCAR3 cells assessed as cell growth at 10^-6 M after 48 hrs by SRB assay; conditions: OVCAR-3, 48 h, read-out: Activity
[19] = Growth inhibition of human RXF393 cells assessed as cell growth at 10^-4 M after 48 hrs by SRB assay; conditions: RXF 393, 48 h, read-out: Activity
[20] = Cytotoxicity against human NCI-ADR-RES cells after 48 hrs by SRB assay; how it was run: as §1
[21] = tested on: PC-3; assay: Growth inhibition of human PC3 cells assessed as cell growth at 10^-4 M after 48 hrs by SRB assay; conditions: PC-3, 48 h, read-out: Activity
[22] = tested on: A498; assay: Growth inhibition of human A498 cells assessed as cell growth at 10^-7 M after 48 hrs by SRB assay; conditions: A498, 48 h, read-out: Activity; how it was run: as §3
[23] = Cytotoxicity against human UACC62 cells after 48 hrs by SRB assay; conditions: UACC-62, 48 h; how it was run: as §2
[24] = tested on: SR; assay: Growth inhibition of human SR cells assessed as cell growth at 10^-5 M after 48 hrs by SRB assay; conditions: read-out: Activity
[25] = tested on: HCT-116; assay: Growth inhibition of human HCT116 cells assessed as cell growth at 10^-8 M after 48 hrs by SRB assay; conditions: HCT-116, 48 h, read-out: Activity
[26] = tested on: NCI-H322M; assay: Growth inhibition of human NCI-H322M cells assessed as cell growth at 10^-5 M after 48 hrs by SRB assay; conditions: read-out: Activity
[27] = tested on: SK-MEL-28; assay: Growth inhibition of human SK-MEL-28 cells assessed as cell growth at 10^-5 M after 48 hrs by SRB assay; conditions: SK-MEL-28, 48 h, read-out: Activity
[28] = tested on: COLO 205; assay: Growth inhibition of human COLO205 cells assessed as cell growth at 10^-7 M after 48 hrs by SRB assay; conditions: COLO 205, 48 h, read-out: Activity; how it was run: as §3
[29] = tested on: PC-3; assay: Growth inhibition of human PC3 cells assessed as cell growth at 10^-6 M after 48 hrs by SRB assay; conditions: PC-3, 48 h, read-out: Activity
[30] = read-out: LC50 (the source's name)
[31] = read-out: pLC50 (the source's name) (converted)

Cc1ccc(-c2nc3ccc(Cl)cc3c(=O)n2/N=C/c2ccccc2)cc1
GI50 ([1]; read-out: GI50): 1.98 µM | CC50 [1, 30]: 31.8 µM | TGI ([1]; read-out: TGI): 5.09 µM | GI50 ([1]; read-out: pGI50 (converted)): 2 µM | CC50 [1, 31]: 31.6 µM | TGI ([1]; read-out: pTGI (converted)): 5.13 µM | GI50 ([2]; read-out: GI50): 3.66 µM | CC50 [2, 30]: > 100 µM | TGI ([2]; read-out: TGI): > 100 µM | GI50 ([2]; read-out: pGI50 (converted)): 3.63 µM | CC50 [2, 31]: > 100 µM | TGI ([2]; read-out: pTGI): > 100 µM | growth at 0.01 µM [3]: 94% | growth at 1 µM [4]: 94% | growth at 0.01 µM [5]: 93% | growth at 0.01 µM [6]: 98% | growth at 10 µM [7]: 62% | growth at 1 µM [8]: 71% | growth at 1 µM [9]: 90% | growth at 1 µM [10]: 52% | growth at 100 µM [11]: 57% | growth at 10 µM [12]: 60% | growth at 0.01 µM [13]: 89% | GI50 ([14]; read-out: GI50): 20 µM | CC50 [14, 30]: > 100 µM | TGI ([14]; read-out: TGI): > 100 µM | GI50 ([14]; read-out: pGI50 (converted)): 20 µM | CC50 [14, 31]: > 100 µM | TGI ([14]; read-out: pTGI): > 100 µM | growth at 0.01 µM [15]: 96% | growth at 100 µM [16]: 27% | growth at 10 µM [17]: 43% | growth at 1 µM [18]: 94% | growth at 100 µM [19]: 19% | GI50 ([20]; read-out: GI50): 8.87 µM | CC50 [20, 30]: > 100 µM | TGI ([20]; read-out: TGI): > 100 µM | GI50 ([20]; read-out: pGI50 (converted)): 8.91 µM | CC50 [20, 31]: > 100 µM | TGI ([20]; read-out: pTGI): > 100 µM | growth at 100 µM [21]: 49% | growth at 0.1 µM [22]: 85% | GI50 ([23]; read-out: GI50): 25.8 µM | CC50 [23, 30]: > 100 µM | TGI ([23]; read-out: TGI): > 100 µM | GI50 ([23]; read-out: pGI50 (converted)): 25.7 µM | CC50 [23, 31]: > 100 µM | TGI ([23]; read-out: pTGI): > 100 µM | growth at 10 µM [24]: 63% | growth at 0.01 µM [25]: 100% | growth at 10 µM [26]: 52% | growth at 10 µM [27]: 60% | growth at 0.1 µM [28]: 116% | growth at 1 µM [29]: 86%

— ChEMBL document CHEMBL3259728, “Design, synthesis and biological evaluation of some novel substituted quinazolines as antitumor agents” (2014)
